Data set [1] relates to nontagged Cx26 junctional channels. As to the kind of experiment: Parachute assay for gap junctional communication. It counts as cell-based. As to conditions: n = 4–9; for Intercellular calcein transfer: extracellular taurine, normalized to control. In short, it runs like this:
(§1)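 Parachute dye-coupling assay. Connexin-expressing HeLa donor cells were labelled for 30 min at 37°C with 10 µM CM-DiI plus 5 µM calcein-AM, washed in PBS/glucose, trypsinized and seeded at ~1:150 onto semi-confluent unlabelled receiver monolayers. Cells attached for 3 h at 37°C with extracellular taurine. Calcein-positive receivers per DiI-labelled donor were averaged and normalized to control cultures.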

Data set [2] relates to Cx26/Cx32T junctional channels. As to the kind of experiment: Parachute assay for gap junctional communication. As to conditions: n = 4–9. The format is cell-based, rat. The essentials:
as §1

Data set [3] has as its system nontagged Cx26 hemichannels. As to the kind of experiment: Hemichannel calcein uptake by HeLa cells. It counts as cell-based. As to conditions: extracellular taurine, low [Ca2+]ex; n = 3. The essentials:
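HeLa clone stably expressing nontagged Cx26. Semi-confluent monolayers were washed, then loaded for 30 min at 37°C in low-Ca buffer (0.5 mM CaCl2, 30 mM KCl, 11 mM glucose, Tris pH 7.4) with 100 µM calcein, with or without taurine. Cells were washed in 2 mM Ca buffer and imaged. Dye-containing cells were counted, and each taurine condition was normalized to its own taurine-free control.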

Data set [4] has as its system heteromeric Cx26/Cx32T hemichannels. As to the kind of experiment: TSF liposome hemichannel activity. Conditions: taurine-exposed liposomes. The format is biochemical, rat. The essentials: (§2)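 Rat connexins carrying a C-terminal thrombin-site–HA(HN)6 tag were expressed in Tet-On HeLa (1 µg/ml dox, 48 h). Hemichannels were octylglucoside-solubilized, anti-HA immunopurified and reconstituted into PC/PS/rhod-PE liposomes entrapping urea buffer. Taurine was present in iso-osmolar urea/sucrose gradients (300,000 gav, 3 h, 37°C). Bands were followed by rhod-PE fluorescence, densities by refractometry at 25°C. Lower-band fraction was Poisson-corrected and normalized to the preparation maximum.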

Data set [5] deals with the different tagged connexin hemichannels other than Cx26/Cx32T. As to the kind of experiment: Hemichannel calcein uptake by HeLa cells. It counts as cell-based, rat. Conditions: extracellular taurine, low [Ca2+]ex; n = 3.
For data set [6], the system named is Cx26T/Cx32 junctional channels. As to the kind of experiment: Parachute assay for gap junctional communication. Conditions: extracellular taurine; normalized to control; n = 4–9. The format is cell-based, rat.
The subject of data set [7] is homomeric Cx26Tc hemichannels. As to the kind of experiment: TSF liposome hemichannel activity, tag cleaved. The format is biochemical, rat. As to conditions: 10 mM taurine; tag cleaved (LVPR left); n = 5–8. In short, it runs like this:
(§3)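 Tagged rat hemichannels were anti-HA immunopurified from dox-induced Tet-On HeLa, then cleaved with 2 U thrombin for 18 h at 4°C, leaving LVPR at the C-terminus. They were reconstituted by gel filtration into rhod-PE-labelled liposomes in urea buffer, then centrifuged for 3 h at 37°C through iso-osmolar urea/sucrose gradients containing aminosulfonate. Band densities were read by refractometry. Lower-band fraction was Poisson-corrected, normalized per preparation and pooled.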

Data set [8] relates to homomeric Cx32Tc hemichannels. The data set is described as follows: TSF liposome hemichannel activity, tag cleaved. The format is biochemical, rat. The essentials:
as §3

The test system of data set [9] is Cx26/Cx32T hemichannels. As to the kind of experiment: Hemichannel calcein uptake by HeLa cells. The format is cell-based, rat. As to conditions: extracellular taurine, low [Ca2+]ex; n = 3.
Data set [10] concerns untagged homomeric Cx26 hemichannels. As to the kind of experiment: TSF liposome hemichannel activity, untagged. The format is biochemical. As to conditions: with AS treatment.
Data set [11] relates to Cx26CL–Cx26CT complex. The data set is described as follows: 1H-15N HSQC NMR, effect of taurine on CL–CT complex. It counts as binding, rat. Conditions: pH 7.0, 42°C.
Data set [12] concerns homomeric Cx32T hemichannels. As to the kind of experiment: TSF liposome hemichannel activity. The format is biochemical, rat. Conditions: taurine-exposed liposomes. The essentials:
as §2

The test system of data set [13] is untagged heteromeric Cx26/Cx32 hemichannels. As to the kind of experiment: TSF liposome hemichannel activity, untagged. The format is biochemical. As to conditions: with AS treatment.
The conditions of data set [14]: 37°C; source not given; cited from earlier work.
In data set [15] the test system is Cx26CT–^biotCL3 interaction. As to the kind of experiment: CT+CL peptide-binding assay. Details: species or system rat.
The subject of data set [16] is Cx26CL (15N-labeled). As to the kind of experiment: 1H-15N HSQC NMR interaction. It counts as binding, rat. Conditions: 10 µM Cx26CL, pH 7.0, 42°C, 6% LPPG, 20 mM MES.
The subject of data set [17] is heteromeric Cx26Tc/Cx32 hemichannels. The data set is described as follows: TSF liposome hemichannel activity, tag cleaved. The format is biochemical, rat. In short, it runs like this:
as §3

Data set [18] has as its system heteromeric Cx26/Cx32Tc hemichannels. As to the kind of experiment: TSF liposome hemichannel activity, tag cleaved. The format is biochemical, rat. In short, it runs like this:
as §3

Data set [19] has as its system Cx32T junctional channels. As to the kind of experiment: Parachute assay for gap junctional communication. It counts as cell-based, rat. As to conditions: extracellular taurine; normalized to control; n = 4–9. In short, it runs like this: as §1
Data set [20] has as its system heteromeric Cx26T/Cx32 hemichannels. The data set is described as follows: TSF liposome hemichannel activity. The format is biochemical, rat. The essentials:
as §2

The subject of data set [21] is homomeric Cx26T hemichannels. As to the kind of experiment: TSF liposome hemichannel activity. The format is biochemical, rat. The essentials: as §2
For data set [22], the system named is hemichannels that contained connexin26 (Cx26), homomeric or with Cx32 (heteromeric). Conditions: cytoplasmic concentrations; ref Tao and Harris, 2004; cited from earlier work.
Data set [23] relates to Cx26T/Cx32 hemichannels. As to the kind of experiment: Hemichannel calcein uptake by HeLa cells. The format is cell-based, rat. As to conditions: extracellular taurine, low [Ca2+]ex; n = 3.
The mark [24] stands for this setting: extracellular HEPES in presence of extracellular taurine.
Setting [25] is: tag cleaved (LVPR left), n = 5–8.
Where [26] appears, read: 30 mM taurine, 4 mM Cx26CT, 10 µM Cx26CL.
The mark [27] stands for this setting: up to 50 mM of protonated taurine.

Entries after “also recorded” stand apart in the source; their conditions may differ.

For `O=S(=O)(O)CCN1CCN(CCO)CC1` [HEPES], in data set [1] (setting [24]), the “Block of taurine effect on junctional calcein transfer” value is recorded as “eliminated by HEPES; also recorded: restored AS insensitivity”. Moreover, in data set [2] (setting [24]), the “Block of taurine effect on junctional channel permeability of calcein” value is on record as “effectively eliminated the taurine effect; also recorded: AS insensitive”.

The pKa is the negative logarithm of the acid dissociation constant. With `NCCS(=O)(=O)O` [taurine, β-aminosulfonic acid], in [3], the Calcein hemichannel uptake result is “markedly reduced”. For the same compound, the “Pore narrowing (intermediate band in TSF)” value in [4], in data set [8] (taurine-exposed liposomes), in data set [12], in data set [17] (taurine-exposed liposomes), in data set [18] (taurine-exposed liposomes) and in [20] (taurine-exposed liposomes) was “do not form intermediate bands” each time. Also, the Calcein dye uptake entry in [5] and in data set [23] was “absence of effect” in each case. Besides, the Intercellular calcein transfer entry in data set [6] was “not in the Cx26T/Cx32 cells or the Cx26T cells”; in data set [1] it was “markedly reduced”; in [1] (listed as AS), “substantially reduced”; in data set [2] (extracellular taurine, normalized to control), “decreased”; in data set [19], “unchanged compared with controls”. Further, the “AS effect on hemichannel activity (TSF)” value in [7] is “remained AS insensitive”. In addition, the “AS sensitivity of hemichannel activity (TSF)” value in data set [8] (setting [25]) is listed as “AS insensitive”; in data set [18] (setting [25]), “AS sensitive”. Also, the “Completeness of inhibition of dye uptake” value in data set [9] is “not complete”. The “Occlusion of hemichannels (TSF band shift from lowest to upper band)” value in [10] and in [13] was “full occlusion of the hemichannels” each time. The “Effect on Cx26CL–Cx26CT complex by NMR, Fig. 8 B peaks” value in data set [11] (setting [26]) is “a negligible effect of taurine on the Cx26CL–Cx26CT complex”. Besides, the “Effect on Cx26CL–Cx26CT complex by NMR, Fig. 8 D peaks” value in [11] (setting [26]) is “move to unique positions in the presence of both taurine and the Cx26CT”. Further, in data set [11] (setting [26]), the “Effect on Cx26CL–Cx26CT interaction by NMR, Fig. 8 C peaks” value was “taurine reverses the Cx26CL–Cx26CT interaction at this position”. For the same compound, in data set [11] (concluded from NMR), the “Mode of action on Cx26CT–Cx26CL interaction” value is “competitive inhibitor of the interaction between Cx26CT and the Cx26CL”. The pKa in data set [14] is on record as 8.8. In addition, in [15] (10 µM ^biotCL3, not fit to any standard binding isotherm), the “Taurine concentration for complete dissociation of CL–CT peptides” value is reported as around 5 mM. In addition, the “Disruption of CL–CT peptide interaction” value in data set [15] (1 mM taurine, pH 6.5, 10 µM ^biotCL3) is “Approximately 50%”. Also, the “Effect of taurine on Cx26CT–CL3 interaction” value in [15] (10 mM taurine, 10 µM CL peptide) was “substantial but not complete dissociation; also recorded: substantially reduced”. Moreover, the “Concentration dependence of disruption of CL–CT interaction” value in data set [15] (pH 6.5 and 7.4, 10 µM ^biotCL3) is “a linear function of the log of taurine concentration”. The “pH dependence of taurine disruption of CL–CT interaction” value in [15] (pH 6.5 versus 7.4, 10 µM ^biotCL3) is “substantially greater at the lower pH”. Besides, the “Interaction with Cx26CL by NMR (resonance peaks affected)” value in [16] (30 mM taurine) is “taurine interacts with the Cx26CL at some residues (peaks iii and iv)”. In addition, the “AS inhibition of hemichannel activity (TSF)” value in data set [17] (10 mM taurine, tag cleaved (LVPR left), n = 5–8) is given as “AS inhibition was restored”. For the same compound, the “Inhibition of hemichannels (TSF)” value in data set [20] (setting [27]) and in data set [21] (setting [27]) was “not inhibited” each time. Besides, the “Effect on pore diameter (TSF band density)” value in data set [21] (10 mM AS (taurine)) was “no discernable effect on the pore diameter”. For the same compound, the “Inhibition of Cx26-containing hemichannels by cytoplasmic AS” value in data set [22] is on record as “inhibitory at cytoplasmic concentrations”.

In the case of “Cx26CT: peptide with sequence corresponding to the Cx26CT (residues 213–226) (LFIRYCSGKSKRPV)”, in data set [16] (4 mM Cx26CT), the “Interaction with Cx26CL by NMR (resonance peaks affected)” value was “more resonance peaks are affected by the Cx26CT than by taurine”.

Source of the values: paper PMC3171079 (The Journal of General Physiology, 2011).
